Compounds with a hit are over-represented: about 1.8% of the library has one in this group of screens.
NPY1 pot ag = potentiators or agonists of human neuropeptide Y receptor Y1; P25929; NPY-Y1 expressing cells, potentiator/agonist activation; activation, % at 3.6 µM; 220,000 compounds, 0.37% hits; AID 1304; in the data active = activation above about 33%, passing the limit was not always enough;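 note: cells stimulated with NPY at EC10 then isoproterenol at EC100; 0% = low agonist plus stimulus and 100% = saturating agonist plus stimulus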
Target sequence (P25929 whole entry, looked up): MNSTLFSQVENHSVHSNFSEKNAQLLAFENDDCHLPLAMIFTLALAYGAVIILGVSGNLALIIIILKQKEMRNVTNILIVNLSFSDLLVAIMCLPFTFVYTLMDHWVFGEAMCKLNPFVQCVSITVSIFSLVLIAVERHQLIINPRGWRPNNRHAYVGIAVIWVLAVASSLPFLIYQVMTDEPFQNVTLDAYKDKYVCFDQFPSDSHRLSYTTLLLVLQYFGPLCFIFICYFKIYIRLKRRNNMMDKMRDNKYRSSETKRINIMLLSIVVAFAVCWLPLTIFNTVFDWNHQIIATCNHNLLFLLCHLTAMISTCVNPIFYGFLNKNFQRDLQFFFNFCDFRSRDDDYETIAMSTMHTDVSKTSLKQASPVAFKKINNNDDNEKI
NPY Y1 blocker = antagonists of human neuropeptide Y receptor Y1. HEK293-CNG Y1 cells, membrane potential fluorescence; NPY at EC95, then isoproterenol. inhibition, % at 3.6 µM. 200,000 compounds, 1% hits. AID 1040;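 active = inhibition above the campaign mean inhibition of all tested compounds plus 3 SD, cut at about 20% in these data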;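 note: 0% = DMSO wells given NPY plus isoproterenol and 100% = isoproterenol alone without NPY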
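Test system – HEK293 Y1/CNG channel cell line · Also added – NPY agonist 25 nM, then isoproterenol 1 µM plus Ro 20-1724 25 µM · Compound dosing – one concentration, 3.6 µM, in 0.4% DMSO · Schedule – compound incubation 1 h at room temperature, readout 45 min post-stimulation · Technique – fluorescence, membrane potential probe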
NPY-Y2 antag = antagonists of human neuropeptide Y receptor Y2 | NPY-Y2 expressing cells, antagonist mode | inhibition, % at 2.7 µM | 140,000 compounds, 0.99% hits | AID 793;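 note: 0% = vehicle with agonist challenge and 100% = reference antagonist with challenge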
Target sequence (P49146 whole entry, looked up): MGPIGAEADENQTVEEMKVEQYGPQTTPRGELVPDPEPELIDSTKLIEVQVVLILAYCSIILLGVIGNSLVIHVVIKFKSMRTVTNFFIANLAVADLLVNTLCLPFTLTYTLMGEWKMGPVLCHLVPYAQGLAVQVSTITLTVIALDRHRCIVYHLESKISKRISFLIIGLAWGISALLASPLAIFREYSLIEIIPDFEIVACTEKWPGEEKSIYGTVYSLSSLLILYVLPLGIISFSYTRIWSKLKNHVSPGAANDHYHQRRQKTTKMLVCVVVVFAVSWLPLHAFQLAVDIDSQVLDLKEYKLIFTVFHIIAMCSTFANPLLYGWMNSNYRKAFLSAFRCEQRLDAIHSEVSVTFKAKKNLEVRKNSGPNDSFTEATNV
NPY-Y2 PAM-ag = potentiators or agonists of human neuropeptide Y receptor Y2; 220,000 compounds, 0.45% hits; AID 1359; cells expressing NPY-Y2, potentiator/agonist read-out; P49146; activation, % at 3.6 µM; in the data active = activation above about 27%;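 note: cells stimulated with NPY near EC25 plus isoproterenol at EC100; 0% = vehicle plus submaximal agonist and 100% = vehicle plus saturating agonist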
NPY1 antag conf = confirmation of human neuropeptide Y receptor Y1 antagonists; inhibition, % at 3.6 µM; 1,200 compounds, 21% hits; shares compounds with NPY Y1 blocker; HEK293-CNG NPY-Y1, membrane potential fluorescence, cAMP; NPY challenge against isoproterenol-raised cAMP; in the data active = inhibition above about 20%;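 note: 0% = vehicle with agonist plus stimulus and 100% = stimulus alone without agonist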
NPY2 antag ctr = counter-screen for NPY-Y1 antagonists: human NPY-Y2 antagonism; shares compounds with NPY Y1 blocker; HEK293 NPY-Y2 CNG membrane potential fluorescence; cells given NPY, then isoproterenol; inhibition, % at 3.6 µM; 1,200 compounds, 28% hits; AID 1255;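 note: 0% = DMSO with agonist challenge and 100% = reference antagonist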
NPY-Y1 confirm = confirmation of human NPY-Y1 receptor potentiators or agonists. shares compounds with NPY1 pot ag. cell-based NPY-Y1 potentiator/agonist assay. activation, % at 3.6 µM. 280 compounds, 20% hits; in the data active = activation above about 45%;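 note: cells challenged with NPY at its EC10 plus isoproterenol stimulus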
NPY-Y2 counter = potentiates or activates NPY-Y2, counter-screen for NPY-Y1 hits | shares compounds with NPY1 pot ag | HEK293-CNG cells, membrane-potential fluorescence (FLIPR), 1536-well | activation, % at 3.6 µM | 280 compounds, 20% hits | AID 1649; in the data active = activation above about 33%
NPY-Y1 agonist = activates human NPY-Y1, counter-screen for NPY-Y1 potentiators | shares compounds with NPY1 pot ag | HEK293 Y1-CNGC, membrane potential fluorescence, agonist mode | activation, % at 3.6 µM | 280 compounds, 50% hits | AID 1697;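 active = percent activation above the mean of DMSO-only control wells plus 3 SD of those wells, cut at about 18% in these data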;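 note: cells challenged with isoproterenol plus Ro 20-1724 with no NPY in test wells; Y1 agonism lowers isoproterenol-driven cAMP and reduces probe fluorescence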
NPY-Y2 agonist = human NPY-Y2 agonism as NPY-Y1 counter-screen | shares compounds with NPY1 pot ag | HEK293 Y2-CNGC, membrane potential fluorescence, agonist mode | activation, % at 3.6 µM | 280 compounds, 67% hits | AID 1698;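 active = activation above the solvent-only control wells' mean plus 3 SD, cut at about 11% in these data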;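 note: 0% = DMSO with isoproterenol and 100% = 40 nM NPY maximal response; agonism lowers cAMP so well fluorescence drops in active wells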
CNGC inh 2 = counter-screen for NPY-Y1 potentiators or agonists: CNG channel inhibitors | shares compounds with NPY1 pot ag | inhibition, % at 3.6 µM | HEK293-CNG parental, isoproterenol cAMP, membrane potential fluorescence | AID 1704 | 280 compounds, 42% hits;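 active = inhibition above the mean of stimulated solvent-only control wells plus 3 SD, cut at about 22% in these data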;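 note: 0% = isoproterenol-stimulated DMSO wells and 100% = unstimulated DMSO wells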
NPY-Y2 confirm = confirmation of human NPY-Y2 receptor potentiators or agonists; shares compounds with NPY-Y2 PAM-ag; cell-based NPY-Y2 potentiator/agonist assay; activation, % at 3.6 µM; 450 compounds, 20% hits; in the data active = activation above about 33%
NPY-Y1 potentiator = potentiates or activates NPY-Y1, counter-screen for NPY-Y2 hits. shares compounds with NPY-Y2 PAM-ag. activation, % at 3.6 µM. Y1 HEK293-CNG cells, membrane potential fluorescence. 450 compounds, 20% hits. AID 1651; in the data active = activation above about 45%;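 note: cells stimulated with submaximal NPY then isoproterenol with phosphodiesterase inhibitor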
NPY-Y1 agonist 2 = counter-screen for NPY-Y2 potentiators: agonists of human NPY-Y1. shares compounds with NPY-Y2 PAM-ag. HEK293 Y1-CNGC, membrane potential fluorescence, agonism. activation, % at 3.6 µM. 450 compounds, 37% hits. AID 1702;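 active = activation above the mean of DMSO-only control wells plus 3 SD, cut at about 18% in these data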;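 note: cells stimulated with 1 µM isoproterenol plus the PDE inhibitor Ro 20-1724; 0% = isoproterenol with DMSO and no NPY and 100% = 40 nM NPY; Y1 agonists lower the membrane potential dye signal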
CNGC inh = blocks CNG channel activity, counter-screen for NPY-Y2 potentiators | shares compounds with NPY-Y2 PAM-ag | HEK293-CNG parental, isoproterenol cAMP, membrane potential fluorescence | inhibition, % at 3.6 µM | 450 compounds, 32% hits | AID 1703;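 active = inhibition above the control-well mean plus 3 SD of those wells, cut at about 22% in these data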;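 note: 0% = DMSO with isoproterenol and 100% = DMSO without isoproterenol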
Y2 agonist ctr = NPY-Y2 agonism, counter-screen for Y2 potentiators; shares compounds with NPY-Y2 PAM-ag; HEK293 Y2/CNGC cells, membrane potential fluorescence, agonist mode; activation, % at 3.6 µM; 450 compounds, 56% hits; AID 1710;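 active = activation above the mean of solvent-only control wells plus 3 SD, cut at about 10% in these data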;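 note: cells stimulated by isoproterenol with no NPY added so direct agonism is tested; 0% = DMSO with isoproterenol alone and 100% = NPY at EC100 plus isoproterenol; agonism lowers probe fluorescence through less cAMP and CNG channel opening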
* hit, by the source's call; / = not tested or not shown; ! = not active in a repeat. Cut-off read from the data, not from the text of the source, unless noted: active = inhibition above about 17%; inactive = the rest.

SMILES	NPY1 pot ag	NPY Y1 blocker	NPY-Y2 antag	NPY-Y2 PAM-ag	others
O=C1Nc2ccccc2/C1=C/c1nc2ccccc2c(=O)n1-c1ccc(O)cc1	44	/	/	42*	NPY-Y2 confirm=33*;NPY-Y1 potentiator=44;NPY-Y1 agonist 2=29*;CNGC inh=35*;Y2 agonist ctr=33*
Fc1ccccc1CNC1CN2CCC1CC2 (stereo unspecified)	11	9	/	-4
Cc1cc(OC(=O)CCCNC(=O)OC(C)(C)C)c2c3c(c(=O)oc2c1)CCC3	1	2	2	-18
O=C(O)c1nn(Cc2ccc(Cl)cc2Cl)c2ccccc12	-1	7	/	13
CC(C)NC(C)C(=O)c1ccc2ccccc2c1 (stereo unspecified)	1	7	/	10
CN(C)c1ccc(P(=S)(N(C)C)N(C)C)cc1	-9	2	5	-17
CS(=O)(=O)NNP(=O)(NNS(C)(=O)=O)NC(=O)c1ccccc1	-6	/	/	-10
CC(C)(O)[C@H]1O[C@H]2CC[C@@]3(C)[C@@](O)(CC[C@H]4Cc5c([nH]c6ccccc56)[C@@]43C)C2=CC1=O	43*	-14	/	24	NPY-Y1 confirm=49*;NPY-Y2 counter=41*;NPY-Y1 agonist=53*;NPY-Y2 agonist=43*;CNGC inh 2=44*
COc1ccc(O)c2c(=O)c3c(OC)cc4c(c3oc12)C1C=COC1O4 (stereo unspecified)	56*	/	/	23	NPY-Y1 confirm=73*;NPY-Y2 counter=63*;NPY-Y1 agonist=69*;NPY-Y2 agonist=64*;CNGC inh 2=67*
O=c1c2ccccc2[nH]c(=S)n1-c1ccc(Br)cc1	19	-5	/	32*	NPY-Y2 confirm=5;NPY-Y1 potentiator=17;NPY-Y1 agonist 2=0;CNGC inh=11;Y2 agonist ctr=-1
CCN(CC)c1ccc(/C=C2/C(=O)NC(=O)N(CC3CCCO3)C2=O)cc1 (stereo unspecified)	-3	-3	-2	-2
Cc1cc(NCCN)nc2ccccc12	-31	21*	12	-20	NPY1 antag conf=13;NPY2 antag ctr=16
N#Cc1cc2c(nc1SCC(=O)Nc1cc(Cl)cc(Cl)c1)C1CCN2CC1	12	1	-3	-33
CC(C)C12CN3CCN(CC(C3)/C1=N\O)C2	7	2	3	1
COCCCn1c(N)c(C(=O)NCc2ccco2)c2nc3ccccc3nc21	14	/	/	-18
O=C1NC(=O)N(CC2CCCO2)C(=O)/C1=C/c1cccs1 (stereo unspecified)	14	/	/	41*	NPY-Y2 confirm=2;NPY-Y1 potentiator=13;NPY-Y1 agonist 2=3;CNGC inh=2;Y2 agonist ctr=3
CN(C)c1ccc(-[n+]2c(-c3ccccc3)cc(-c3ccccc3)cc2-c2ccccc2)cc1	34	50*	/	51*	NPY1 antag conf=35*;NPY2 antag ctr=18*;NPY-Y2 confirm=6;NPY-Y1 potentiator=-5;NPY-Y1 agonist 2=-13;CNGC inh=-22;Y2 agonist ctr=12*
Cc1ccc(S(=O)(=O)NC(CC(=O)N2CCC3(CC2)OCCO3)c2ccco2)cc1 (stereo unspecified)	13	4	2	14
Cc1nn(Cc2ccccc2)c(Cl)c1C(=O)OCC(=O)Nc1cccc2ccccc12	25	-5	12	45*	NPY-Y2 confirm=-19;NPY-Y1 potentiator=-20;NPY-Y1 agonist 2=-12;CNGC inh=-14;Y2 agonist ctr=-8
Clc1cccc(N2CCNCC2)c1Cl	1	8	4	32*	NPY-Y2 confirm=14;NPY-Y1 potentiator=15;NPY-Y1 agonist 2=9;CNGC inh=11;Y2 agonist ctr=8
CCCC[N+]12CCC(CC1)C(C(=O)c1cccs1)C2 (stereo unspecified)	-16	-4	-1	5
CCOC(=O)C1(CCc2ccccc2)CCN(C2CCSCC2)CC1	-22	23*	/	-14	NPY1 antag conf=11;NPY2 antag ctr=10
CCOC(=O)c1c(-n2c(C)cc(C=C3C(=O)NC(=O)NC3=O)c2C)sc2c1CCCC2	39*	-13	2	10	NPY-Y1 confirm=93*;NPY-Y2 counter=73*;NPY-Y1 agonist=77*;NPY-Y2 agonist=68*;CNGC inh 2=28*
CCN(CCNc1ccc([N+](=O)[O-])c2cccnc12)S(=O)(=O)c1ccc(Cl)cc1	6	7	9	13
Cc1cccc(N2CCc3c2nc2ccccc2c3N)c1	-43	1	-1	68*!	NPY-Y2 confirm=28;NPY-Y1 potentiator=39;NPY-Y1 agonist 2=-18;CNGC inh=1;Y2 agonist ctr=23*
O=c1c2cc(Br)ccc2[nH]c(=S)n1-c1ccccc1	-7	-4	/	0
CSCCC(N=Cc1c(O)n(-c2ccc(F)cc2)c(=O)[nH]c1=O)C(=O)OC(C)(C)C (stereo unspecified)	-11	-3	0	14
CN(C)C(Cc1ccccc1)C(=O)c1ccc(-c2ccccc2)cc1 (stereo unspecified)	-34	27*	12	-20	NPY1 antag conf=10;NPY2 antag ctr=13
Cc1cc(S(=O)(=O)NCc2ccccc2)ccc1OCC(=O)N1CCN(C)CC1	-24	6	1	13

Screening data: PubChem, The Scripps Research Institute Molecular Screening Center
